EBV gp42 block: inhibitors of Epstein-Barr virus glycoprotein 42; Q1HVG2; Fluorescence polarization binding assay, mP read-out; inhibition, % (tested at 21.74 µM); 220,000 compounds, 0.42% hits; in the data active means inhibition above about 50%
Target sequence (Q1HVG2 whole entry, looked up): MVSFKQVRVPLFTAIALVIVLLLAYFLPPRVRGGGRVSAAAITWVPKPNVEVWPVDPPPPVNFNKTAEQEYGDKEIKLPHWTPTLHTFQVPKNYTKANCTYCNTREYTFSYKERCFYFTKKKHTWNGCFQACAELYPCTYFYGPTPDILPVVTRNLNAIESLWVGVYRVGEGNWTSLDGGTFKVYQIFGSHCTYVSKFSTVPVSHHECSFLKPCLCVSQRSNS
Mcl1-Bid inh: disrupts binding of human Mcl-1 to Bid peptide | Q07820 | TR-FRET Mcl-1/Bid-Dy647 peptide binding, 1536-well | inhibition, % at 21.7 µM | 220,000 compounds, 0.97% hits;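 active means compounds that cut the binding signal by more than half at the single screening dose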;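 further: His-tagged Mcl-1 with europium anti-His antibody binding Bid BH3 peptide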
Target sequence (Q07820 whole entry, looked up): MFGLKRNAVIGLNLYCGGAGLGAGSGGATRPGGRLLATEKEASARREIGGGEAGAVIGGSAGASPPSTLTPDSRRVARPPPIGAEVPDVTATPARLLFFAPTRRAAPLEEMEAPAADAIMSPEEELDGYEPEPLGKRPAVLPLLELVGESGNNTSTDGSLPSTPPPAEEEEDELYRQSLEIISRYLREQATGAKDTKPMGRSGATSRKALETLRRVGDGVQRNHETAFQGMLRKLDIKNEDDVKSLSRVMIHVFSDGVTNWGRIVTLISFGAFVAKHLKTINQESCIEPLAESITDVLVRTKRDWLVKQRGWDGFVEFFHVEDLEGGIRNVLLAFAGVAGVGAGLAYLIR
Mcl1 Noxa PPI: disrupts binding of human Mcl-1 to Noxa peptide. 220,000 compounds, 1.5% hits. TR-FRET Mcl-1/Noxa peptide binding, 2 h. Q07820. inhibition, % at 21.7 µM. AID 1022;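 active means compounds that cut the protein-peptide binding signal by more than 50% relative to plate controls in a single-dose test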;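 further: His-tagged Mcl-1 with rhodamine Noxa BH3 peptide and terbium anti-His antibody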
MCL1-BIM inh: disrupts human MCL1 binding to BIM-BH3 peptide. Q07820. GST-MCL1 / FITC-Bim-BH3 fluorescence polarization. inhibition, % at 10.9 µM. 320,000 compounds, 0.68% hits;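 active means inhibition above the mean inhibition of all tested compounds plus 3 SD, set per campaign, cut at about 40% in these data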;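 further: higher means more loss of mP so more displacement of Bim peptide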
Bim-Mcl-1: human Bim-Mcl-1 interaction inhibition | Q07820 | Bead-based flow cytometry, Bim peptide-Mcl-1 binding | inhibition, % at 10 µM | 190,000 compounds, 0.1% hits; in the data active means inhibition above about 40%
RBBP9 inh: inhibitors of human serine hydrolase RBBP9 | recombinant RBBP9, FP-Rh probe fluorescence polarization | inhibition, % at 7.94 µM | 220,000 compounds, 0.2% hits | AID 1515;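 active means inhibition above the campaign mean of all tested compounds plus 3 SD, cut at about 14% in these data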
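Material: RBBP9 protein. Amount: RBBP9 at 2.5 µM in dispensed solution, before mixing. Schedule: 30 min then 45 min, 25 °C. Medium: Tris buffer pH 8.0, NaCl, Pluronic. Measured by: fluorescence polarization. Measure: percent inhibition from mP, scaled between DMSO and no-protein wells. Replication: one well per compound.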
RBBP9 confirm: human RBBP9 inhibition, confirmation. inhibition, % at 7.94 µM. shares compounds with RBBP9 inh. recombinant RBBP9, FP-Rh probe fluorescence polarization. 410 compounds, 36% hits;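 active means inhibition above the hit cutoff derived for the primary screen, cut at about 15% in these data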
Numbers stand for hits. An excerpt weighted towards active compounds, which were near 2.2% of everything screened.

How did Cc1ccc(S(=O)(=O)NCCC(=O)Nc2ccncc2)cc1C do in these assays?
MCL1-BIM inh: inactive

How did O=C1C2CC=CCC2C(=O)N1Cc1ccccc1 (configuration not stated) do in these assays?
EBV gp42 block: inactive; Mcl1-Bid inh: inactive; Mcl1 Noxa PPI: inactive; MCL1-BIM inh: inactive; Bim-Mcl-1: inactive; RBBP9 inh: 19; RBBP9 confirm: inactive

Results for O=Nc1c(O)[nH]c2ccc(Cl)cc12 ?
EBV gp42 block: inactive; Mcl1-Bid inh: inactive; Mcl1 Noxa PPI: inactive; MCL1-BIM inh: inactive; Bim-Mcl-1: inactive; RBBP9 inh: 15; RBBP9 confirm: 29

Results for C[N+](C)(C)CCN(Cc1ccc(Cl)cc1)c1ccccn1 ?
EBV gp42 block: inactive; Mcl1-Bid inh: inactive; Mcl1 Noxa PPI: inactive; MCL1-BIM inh: inactive; Bim-Mcl-1: inactive; RBBP9 inh: inactive

Results for Cc1ccc(CNC(=O)CCS(=O)(=O)c2ccc3c(c2)CC(C)N3C(=O)C2CC2)cc1 (configuration not stated) ?
MCL1-BIM inh: inactive

What do the screens show for `CCC(=O)Oc1ccc(C/C(=N\O)c2ccc(O)cc2O)o1`?
EBV gp42 block: inactive; Mcl1-Bid inh: inactive; Mcl1 Noxa PPI: inactive; MCL1-BIM inh: inactive; Bim-Mcl-1: inactive; RBBP9 inh: 31; RBBP9 confirm: 52

How did CN=c1scc(-c2ccc([N+](=O)[O-])cc2)n1/N=C/c1ccco1 do in these assays?
EBV gp42 block: inactive; Mcl1-Bid inh: inactive; Mcl1 Noxa PPI: inactive; MCL1-BIM inh: inactive; Bim-Mcl-1: inactive; RBBP9 inh: inactive

What do the screens show for `CCCCCc1ccc(OCCCC[n+]2cccc(C)c2)c(CCCCC)c1`?
EBV gp42 block: inactive; Mcl1-Bid inh: inactive; Mcl1 Noxa PPI: inactive; MCL1-BIM inh: inactive; Bim-Mcl-1: inactive; RBBP9 inh: 15; RBBP9 confirm: inactive

How did CC(C)Cc1ccccc1S(N)(=O)=O do in these assays?
MCL1-BIM inh: inactive

What do the screens show for `COc1ccc2c(c1)Sc1ccccc1N2`?
EBV gp42 block: inactive; Mcl1-Bid inh: inactive; Mcl1 Noxa PPI: inactive; Bim-Mcl-1: inactive; RBBP9 inh: 16; RBBP9 confirm: 30

What do the screens show for `O=C1c2ccccc2NC(c2cccc(O)c2)N1Cc1ccco1` (configuration not stated)?
EBV gp42 block: inactive; Mcl1-Bid inh: inactive; Mcl1 Noxa PPI: inactive; MCL1-BIM inh: inactive; RBBP9 inh: 15; RBBP9 confirm: 29

What do the screens show for `O=C(c1ccccc1)C(O)c1ccccc1` (configuration not stated)?
MCL1-BIM inh: inactive

How did CN1CCN(C(=O)C2CCN(c3ncc(C(F)(F)F)cc3Cl)CC2)CC1 do in these assays?
EBV gp42 block: inactive; Mcl1-Bid inh: inactive; Mcl1 Noxa PPI: inactive; MCL1-BIM inh: inactive; Bim-Mcl-1: inactive; RBBP9 inh: inactive

Results for O=C(Nc1nnc(C2=COCCO2)o1)c1ccc(Cc2ccccc2)cc1 ?
EBV gp42 block: inactive; Mcl1-Bid inh: inactive; Mcl1 Noxa PPI: inactive; MCL1-BIM inh: inactive; Bim-Mcl-1: inactive; RBBP9 inh: 17; RBBP9 confirm: inactive

Results for Cc1nn(-c2ccccc2)c(Cl)c1/C=N/NC(=O)CNC(=O)c1ccccc1Cl ?
EBV gp42 block: inactive; Mcl1-Bid inh: inactive; Mcl1 Noxa PPI: inactive; MCL1-BIM inh: inactive; Bim-Mcl-1: inactive; RBBP9 inh: 39; RBBP9 confirm: inactive

How did CC(=O)Nc1ccc(-n2nnnc2SCC(=O)Nc2cccc(NC(=O)c3ccco3)c2)cc1 do in these assays?
EBV gp42 block: inactive; Mcl1-Bid inh: inactive; Mcl1 Noxa PPI: inactive; MCL1-BIM inh: inactive; RBBP9 inh: inactive

How did COC(=O)COc1ccc2c(=O)c(-c3ccccc3OC)coc2c1 do in these assays?
EBV gp42 block: inactive; Mcl1-Bid inh: inactive; Mcl1 Noxa PPI: inactive; MCL1-BIM inh: inactive; Bim-Mcl-1: inactive; RBBP9 inh: 19; RBBP9 confirm: inactive

Results for CCOc1ccc(S(=O)(=O)Nc2ccc(Cl)cn2)c(C)c1C ?
EBV gp42 block: inactive; Mcl1-Bid inh: inactive; Mcl1 Noxa PPI: inactive; MCL1-BIM inh: inactive; Bim-Mcl-1: inactive; RBBP9 inh: 17; RBBP9 confirm: inactive

What do the screens show for `CCc1sc(C(=O)NCCCn2ccnc2)cc1Br`?
MCL1-BIM inh: inactive

Results for CCN=C1S/C(=C\c2cc(OCC)c(O)cc2Br)C(=O)N1CC ?
EBV gp42 block: inactive; Mcl1-Bid inh: inactive; Mcl1 Noxa PPI: inactive; MCL1-BIM inh: inactive; Bim-Mcl-1: inactive; RBBP9 inh: 24; RBBP9 confirm: inactive

How did O=[N+]([O-])c1ccc2[nH]c(O)c(N=Nc3ccc(F)cc3)c2c1 do in these assays?
MCL1-BIM inh: inactive

How did COc1ccc(/C=C/C(=O)Nc2ccccc2)cc1S(=O)(=O)N1CCOCC1 do in these assays?
EBV gp42 block: inactive; Mcl1-Bid inh: inactive; Mcl1 Noxa PPI: inactive; MCL1-BIM inh: inactive; RBBP9 inh: 37; RBBP9 confirm: inactive

How did O=C(CNc1ccc(Br)cc1)c1ccc(Br)s1 do in these assays?
MCL1-BIM inh: inactive

How did COc1ccc(C(C)=O)cc1COc1cc(C)c(Cl)c(C)c1 do in these assays?
EBV gp42 block: inactive; Mcl1-Bid inh: inactive; Mcl1 Noxa PPI: inactive; MCL1-BIM inh: inactive; RBBP9 inh: inactive

Results for COc1ccc2c(c1)c1ccc3c(c1n2C)C(=O)C=CC3=O ?
EBV gp42 block: inactive; Mcl1-Bid inh: inactive; Mcl1 Noxa PPI: 102; RBBP9 inh: 63; RBBP9 confirm: 71

How did CC(=O)NC(c1ccccc1)c1c(O)ccc2ccccc12 (configuration not stated) do in these assays?
EBV gp42 block: inactive; Mcl1-Bid inh: inactive; Mcl1 Noxa PPI: inactive; MCL1-BIM inh: inactive; Bim-Mcl-1: inactive; RBBP9 inh: 16; RBBP9 confirm: 17

Results for CC(C)CC(NC(N)=O)C(=O)NCCc1ccc(Cl)cc1Cl (configuration not stated) ?
EBV gp42 block: inactive; Mcl1-Bid inh: inactive; Mcl1 Noxa PPI: inactive; MCL1-BIM inh: inactive; Bim-Mcl-1: inactive; RBBP9 inh: inactive

What do the screens show for `O=C(COC(=O)/C=C/c1ccc(Cl)cc1)NCCc1ccccc1`?
EBV gp42 block: inactive; Mcl1-Bid inh: inactive; Mcl1 Noxa PPI: inactive; MCL1-BIM inh: inactive; Bim-Mcl-1: inactive; RBBP9 inh: 17; RBBP9 confirm: inactive

What do the screens show for `COc1ccc(-n2c(SC)nc(O)c(Cc3ccccc3)c2=O)cc1`?
EBV gp42 block: inactive; Mcl1-Bid inh: inactive; Mcl1 Noxa PPI: inactive; MCL1-BIM inh: inactive; Bim-Mcl-1: inactive; RBBP9 inh: inactive

How did O=C(O)CCCC(=O)N1N=C(c2ccccc2)CC1c1ccc2c(c1)OCO2 (configuration not stated) do in these assays?
MCL1-BIM inh: inactive

Compound activity deposited in PubChem by several laboratories.
